In ChEMBL document CHEMBL5696442, “Discovery of type II inhibitors of TGFβ-activated kinase 1 (TAK1) and mitogen-activated protein kinase kinase kinase kinase 2 (MAP4K2)” (J Med Chem, 2015):

Tests used:
Assay type in all cases: cell-based
[1] = biological target: Serine/threonine-protein kinase Nek7 (Homo sapiens) (UniProt Q8TDX7); experiment: Inhibition of NEK7 ACT labeling site in human A-375 cells at 0.05 uM by KiNativ Profiling analysis relative to control
[2] = biological target: T1, Mitogen-activated protein kinase 12 (Homo sapiens) (UniProt P53778); experiment: Inhibition of p38 gamma Lys2 labeling site in human A-375 cells at 0.05 uM by KiNativ Profiling analysis relative to control
T1 sequence (whole entry): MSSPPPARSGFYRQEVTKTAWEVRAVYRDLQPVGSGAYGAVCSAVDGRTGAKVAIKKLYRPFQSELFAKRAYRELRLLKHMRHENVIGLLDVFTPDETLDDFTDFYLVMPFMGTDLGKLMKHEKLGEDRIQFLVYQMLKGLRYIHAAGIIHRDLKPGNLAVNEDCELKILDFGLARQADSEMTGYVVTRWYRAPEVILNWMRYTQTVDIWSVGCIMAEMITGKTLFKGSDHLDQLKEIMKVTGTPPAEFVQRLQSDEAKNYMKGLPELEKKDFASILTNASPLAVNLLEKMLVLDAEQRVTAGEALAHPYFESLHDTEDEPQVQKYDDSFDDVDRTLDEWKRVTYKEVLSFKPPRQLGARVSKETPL

[3] = biological target: Dual specificity mitogen-activated protein kinase kinase 1 (Homo sapiens) (UniProt Q02750); experiment: Inhibition of MAP2K1 Lys2 labeling site harbouring DVKPSNILVNSR in human A-375 cells at 0.5 uM by KiNativ Profiling analysis relative to control
[4] = biological target: T2, Serine/threonine-protein kinase Nek9 (Homo sapiens) (UniProt Q8TD19); experiment: Inhibition of NEK9 Lys1 labeling site harbouring TEDDSLVVWKEVDLTR in human A-375 cells at 0.05 uM by KiNativ Profiling analysis relative to control
T2 sequence (whole entry): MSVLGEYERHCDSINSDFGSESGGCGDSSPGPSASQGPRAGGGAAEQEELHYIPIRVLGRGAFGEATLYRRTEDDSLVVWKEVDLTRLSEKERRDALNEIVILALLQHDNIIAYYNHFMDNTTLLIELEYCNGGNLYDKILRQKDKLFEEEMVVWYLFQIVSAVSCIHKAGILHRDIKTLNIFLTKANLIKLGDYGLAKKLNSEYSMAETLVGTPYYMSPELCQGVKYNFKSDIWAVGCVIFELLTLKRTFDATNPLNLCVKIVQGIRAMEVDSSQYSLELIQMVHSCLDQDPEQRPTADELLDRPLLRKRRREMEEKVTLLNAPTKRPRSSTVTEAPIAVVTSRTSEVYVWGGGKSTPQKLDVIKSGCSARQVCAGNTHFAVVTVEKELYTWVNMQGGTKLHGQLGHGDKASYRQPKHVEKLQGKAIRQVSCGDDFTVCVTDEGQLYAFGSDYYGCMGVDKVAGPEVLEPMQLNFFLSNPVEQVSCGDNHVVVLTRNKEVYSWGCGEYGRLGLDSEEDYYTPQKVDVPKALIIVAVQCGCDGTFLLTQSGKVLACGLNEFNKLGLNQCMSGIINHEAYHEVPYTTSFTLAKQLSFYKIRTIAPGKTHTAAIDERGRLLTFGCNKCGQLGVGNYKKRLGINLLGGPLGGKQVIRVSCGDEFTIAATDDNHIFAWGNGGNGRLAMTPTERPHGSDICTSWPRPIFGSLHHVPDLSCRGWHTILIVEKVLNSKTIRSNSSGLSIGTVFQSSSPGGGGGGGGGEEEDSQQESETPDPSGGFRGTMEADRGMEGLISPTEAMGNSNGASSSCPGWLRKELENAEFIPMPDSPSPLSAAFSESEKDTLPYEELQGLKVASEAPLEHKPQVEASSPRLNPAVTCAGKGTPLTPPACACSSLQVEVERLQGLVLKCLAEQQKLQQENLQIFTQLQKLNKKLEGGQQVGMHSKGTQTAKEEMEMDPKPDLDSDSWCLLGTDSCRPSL

[5] = biological target: 5'-AMP-activated protein kinase catalytic subunit alpha-1 (Homo sapiens) (UniProt Q13131); experiment: Inhibition of AMPKa1 ATP Loop labeling site in human A-375 cells at 0.05 uM by KiNativ Profiling analysis relative to control
[6] = biological target: Proto-oncogene tyrosine-protein kinase Src (Homo sapiens, UniProt P12931); experiment: Inhibition of SRC ACT labeling site in human A-375 cells at 5 uM by KiNativ Profiling analysis relative to control
[7] = biological target: Receptor tyrosine-protein kinase erbB-3 (Homo sapiens) (UniProt P21860); experiment: Inhibition of HER3/ErbB3 ACT labeling site in human A-375 cells at 0.5 uM by KiNativ Profiling analysis relative to control
[8] = biological target: DNA-PK/Ku70/Ku85 (Homo sapiens) (UniProt P78527+P12956+P13010); experiment: Inhibition of DNAPK ATP labeling site harbouring KGGSWIQEINVAEK in human A-375 cells at 0.5 uM by KiNativ Profiling analysis relative to control
In short: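 Live A375 melanoma cells were treated with compound at 0.5 or 5 μM, then lysed. Lysates were labeled with a lysine-reactive ATP or ADP-biotin probe. The read-out was protection of each kinase probe-labeling site from labeling, relative to control.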

[9] = biological target: T3, Mitogen-activated protein kinase kinase kinase 2 (Homo sapiens) (UniProt Q9Y2U5); experiment: Inhibition of MAP3K2 Lys1 labeling site harbouring ELAVKQVQFDPDSPETSKEVNALECEIQLLK in human A-375 cells at 0.05 uM by KiNativ Profiling analysis relative to control
T3 sequence (whole entry): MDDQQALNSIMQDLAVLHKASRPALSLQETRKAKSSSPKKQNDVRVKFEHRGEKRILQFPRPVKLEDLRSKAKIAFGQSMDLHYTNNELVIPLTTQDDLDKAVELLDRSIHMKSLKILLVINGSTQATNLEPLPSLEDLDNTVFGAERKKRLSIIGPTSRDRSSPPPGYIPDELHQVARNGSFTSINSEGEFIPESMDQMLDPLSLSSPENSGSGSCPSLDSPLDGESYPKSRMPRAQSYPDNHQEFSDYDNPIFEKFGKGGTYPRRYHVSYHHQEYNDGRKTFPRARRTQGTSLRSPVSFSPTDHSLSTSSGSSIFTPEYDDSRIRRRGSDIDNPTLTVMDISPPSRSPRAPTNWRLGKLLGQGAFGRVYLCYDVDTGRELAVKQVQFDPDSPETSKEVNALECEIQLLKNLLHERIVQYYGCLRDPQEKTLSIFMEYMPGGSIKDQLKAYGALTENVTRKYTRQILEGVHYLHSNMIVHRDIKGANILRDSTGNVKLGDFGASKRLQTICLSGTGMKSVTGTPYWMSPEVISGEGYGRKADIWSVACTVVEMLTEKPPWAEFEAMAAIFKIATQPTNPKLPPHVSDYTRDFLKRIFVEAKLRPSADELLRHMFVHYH

Chain of Serine/threonine-protein kinase Nek7 (Homo sapiens) (Q8TDX7 whole entry, looked up): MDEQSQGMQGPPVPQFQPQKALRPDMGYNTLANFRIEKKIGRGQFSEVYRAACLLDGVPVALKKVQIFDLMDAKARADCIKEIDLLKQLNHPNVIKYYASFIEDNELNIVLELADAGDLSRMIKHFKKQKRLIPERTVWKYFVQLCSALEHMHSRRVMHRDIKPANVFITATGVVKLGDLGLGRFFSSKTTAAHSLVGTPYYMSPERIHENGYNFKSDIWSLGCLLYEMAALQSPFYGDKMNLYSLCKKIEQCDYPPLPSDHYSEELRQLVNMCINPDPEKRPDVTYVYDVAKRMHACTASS
Chain of Receptor tyrosine-protein kinase erbB-3 (Homo sapiens) (P21860 whole entry): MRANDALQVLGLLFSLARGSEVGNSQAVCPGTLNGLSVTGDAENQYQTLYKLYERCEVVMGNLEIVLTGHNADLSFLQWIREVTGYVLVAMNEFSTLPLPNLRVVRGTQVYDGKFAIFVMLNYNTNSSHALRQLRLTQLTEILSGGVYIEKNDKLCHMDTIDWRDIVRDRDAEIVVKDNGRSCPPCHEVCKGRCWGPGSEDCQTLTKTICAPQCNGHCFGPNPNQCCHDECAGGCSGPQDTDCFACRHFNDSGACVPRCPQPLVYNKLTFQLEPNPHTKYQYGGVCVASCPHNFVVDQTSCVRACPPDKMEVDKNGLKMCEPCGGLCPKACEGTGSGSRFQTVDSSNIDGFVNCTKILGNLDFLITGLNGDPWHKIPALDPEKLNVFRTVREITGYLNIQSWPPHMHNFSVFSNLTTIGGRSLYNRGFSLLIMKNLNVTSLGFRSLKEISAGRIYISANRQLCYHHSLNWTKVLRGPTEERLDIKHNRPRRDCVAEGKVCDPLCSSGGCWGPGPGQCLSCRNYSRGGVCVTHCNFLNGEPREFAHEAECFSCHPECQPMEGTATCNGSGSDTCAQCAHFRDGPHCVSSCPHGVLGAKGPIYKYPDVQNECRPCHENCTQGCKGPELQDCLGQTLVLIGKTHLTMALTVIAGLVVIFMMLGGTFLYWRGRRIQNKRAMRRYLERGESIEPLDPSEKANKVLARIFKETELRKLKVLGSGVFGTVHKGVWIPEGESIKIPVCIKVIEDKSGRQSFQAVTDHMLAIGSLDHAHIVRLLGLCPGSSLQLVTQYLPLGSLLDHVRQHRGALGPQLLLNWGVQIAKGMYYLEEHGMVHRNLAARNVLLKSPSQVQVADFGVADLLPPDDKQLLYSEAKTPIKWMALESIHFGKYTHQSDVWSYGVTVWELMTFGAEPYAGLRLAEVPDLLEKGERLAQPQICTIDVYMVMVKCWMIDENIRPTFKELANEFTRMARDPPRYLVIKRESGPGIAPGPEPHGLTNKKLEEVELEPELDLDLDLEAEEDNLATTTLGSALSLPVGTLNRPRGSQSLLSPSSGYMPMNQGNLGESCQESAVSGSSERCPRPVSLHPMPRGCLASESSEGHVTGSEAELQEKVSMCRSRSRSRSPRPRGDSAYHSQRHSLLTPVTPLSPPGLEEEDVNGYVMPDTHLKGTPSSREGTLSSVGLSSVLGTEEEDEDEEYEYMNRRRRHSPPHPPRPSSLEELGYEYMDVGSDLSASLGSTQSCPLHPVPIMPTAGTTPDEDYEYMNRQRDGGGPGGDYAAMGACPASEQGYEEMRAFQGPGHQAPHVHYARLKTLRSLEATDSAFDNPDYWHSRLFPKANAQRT
Chain of Proto-oncogene tyrosine-protein kinase Src (P12931 2-536 limits assumed): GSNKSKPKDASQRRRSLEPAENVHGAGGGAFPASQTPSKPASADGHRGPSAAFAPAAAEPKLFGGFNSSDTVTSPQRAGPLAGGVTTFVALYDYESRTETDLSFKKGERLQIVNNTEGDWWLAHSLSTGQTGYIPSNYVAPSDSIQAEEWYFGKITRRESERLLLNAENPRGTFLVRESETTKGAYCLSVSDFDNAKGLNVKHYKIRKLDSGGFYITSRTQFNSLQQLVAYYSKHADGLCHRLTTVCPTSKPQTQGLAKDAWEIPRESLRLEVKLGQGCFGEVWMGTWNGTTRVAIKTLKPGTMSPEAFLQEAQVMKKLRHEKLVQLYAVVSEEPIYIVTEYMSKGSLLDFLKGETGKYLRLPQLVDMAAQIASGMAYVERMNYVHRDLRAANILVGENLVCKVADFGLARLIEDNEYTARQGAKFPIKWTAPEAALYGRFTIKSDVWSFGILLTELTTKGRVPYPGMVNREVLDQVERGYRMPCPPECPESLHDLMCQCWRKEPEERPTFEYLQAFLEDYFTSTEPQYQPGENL
Chain of Dual specificity mitogen-activated protein kinase kinase 1 (Homo sapiens) (Q02750 whole entry): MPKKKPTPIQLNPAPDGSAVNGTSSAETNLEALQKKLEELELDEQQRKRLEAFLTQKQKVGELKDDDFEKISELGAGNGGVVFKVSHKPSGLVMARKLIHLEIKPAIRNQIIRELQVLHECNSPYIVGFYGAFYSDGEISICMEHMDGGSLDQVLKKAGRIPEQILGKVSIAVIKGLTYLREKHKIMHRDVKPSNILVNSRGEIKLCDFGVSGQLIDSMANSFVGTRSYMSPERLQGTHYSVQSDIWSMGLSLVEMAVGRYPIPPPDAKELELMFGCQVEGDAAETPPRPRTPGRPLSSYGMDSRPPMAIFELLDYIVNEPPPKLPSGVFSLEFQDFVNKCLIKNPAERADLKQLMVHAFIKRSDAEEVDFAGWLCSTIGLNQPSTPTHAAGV
Chain of 5'-AMP-activated protein kinase catalytic subunit alpha-1 (Homo sapiens) (Q13131 whole entry, looked up): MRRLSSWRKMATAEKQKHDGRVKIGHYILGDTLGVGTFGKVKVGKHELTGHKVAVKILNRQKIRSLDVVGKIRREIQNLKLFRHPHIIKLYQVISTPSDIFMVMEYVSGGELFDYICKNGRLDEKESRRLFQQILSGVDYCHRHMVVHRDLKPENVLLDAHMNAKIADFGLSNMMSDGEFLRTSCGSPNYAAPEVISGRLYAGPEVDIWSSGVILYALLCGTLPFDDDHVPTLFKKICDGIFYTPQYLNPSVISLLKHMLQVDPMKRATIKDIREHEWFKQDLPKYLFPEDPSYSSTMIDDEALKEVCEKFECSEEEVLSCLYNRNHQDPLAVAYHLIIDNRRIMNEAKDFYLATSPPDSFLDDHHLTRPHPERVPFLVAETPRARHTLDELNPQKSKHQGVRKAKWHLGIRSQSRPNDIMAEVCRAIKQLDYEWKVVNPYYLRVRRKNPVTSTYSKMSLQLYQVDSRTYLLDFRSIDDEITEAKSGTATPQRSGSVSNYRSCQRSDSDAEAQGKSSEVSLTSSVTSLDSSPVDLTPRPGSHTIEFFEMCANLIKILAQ

Structure (SMILES) | inhibition [1] | inhibition [2] | inhibition [3] | inhibition [4] | inhibition [5] | inhibition [6] | inhibition [7] | inhibition [8] | inhibition [9]
CCN1CCN(Cc2ccc(NC(=O)c3ccc(C)c(Oc4ccnc5[nH]ccc45)c3)cc2C(F)(F)F)CC1 | 14.2% | 64.9% | -3.9% | 18.9% | -4.4% | 89.6% | 5.1% | 34% | 11.8%
CCN1CCN(Cc2ccc(NC(=O)c3ccc(C)c(/C=C/c4cnc5[nH]ccc5c4OC)c3)cc2C(F)(F)F)CC1 | 6.8% | 24.3% | 1.8% | -2.6% | -8.8% | > 99% | 12.2% | 17.8% | 5.2%
